ChEMBL document CHEMBL1148625, “3-(1,1-dioxo-2H-(1,2,4)-benzothiadiazin-3-yl)-4-hydroxy-2(1H)-quinolinones, potent inhibitors of hepatitis C virus RNA-dependent RNA polymerase” (J Med Chem, 2006)

How the values were obtained:
[1] = molecular target: RNA-directed RNA polymerase (Hepacivirus hominis, UniProt O39930); test: Inhibitory activity against HCV delta 21 NS5B RNA polymerase by SPA assay; parameters: species or system Hepatitis C virus subtype 1b
[2] = molecular target: RNA-directed RNA polymerase (Hepacivirus hominis) (UniProt O39930); test: Inhibition of HCV RNA replication in Huh7 cells; assay type: functional, cell-based; settings: Huh-7
Method in brief: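 Huh-7 subgenomic replicon cells were seeded at 3 × 10³/well in DMEM with 10% FCS, 1% NEAA and 1 mg/mL G418, and allowed 4 h to attach. Eleven 2.5-fold DMSO dilutions were added (final 10,000 to 1.0 nM) and cells incubated 40 h. Neo RNA was measured by TaqMan RT-PCR, normalised to cyclophilin against DMSO controls; n = 8 wells per dilution.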

[3] = Clearance in Sprague-Dawley rat at 1.3 mg/kg, iv or 7.7 mg/kg, po; assay type: ADME, organism-based; settings: in vivo
Method in brief: (§1)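 Single intravenous or oral doses given to Sprague-Dawley rats. Values are reported as means: Cmax (ng/mL), half-life (min), plasma clearance (mL/min/kg), steady-state volume of distribution (L/kg) and oral bioavailability F (%).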

[4] = Clearance in cynomolgus monkey at 1.8 mg/kg, iv or 1.6 mg/kg, po; assay type: ADME, organism-based, Macaca fascicularis; settings: in vivo
Method in brief: (§2)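 Single-dose administration, given both intravenously and orally, to Sprague-Dawley rats, beagle dogs or cynomolgus monkeys. Plasma pharmacokinetic parameters are reported as means: Cmax in ng/mL, terminal half-life in min, clearance in mL/min/kg, steady-state volume of distribution in L/kg, and oral bioavailability F in %.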

[5] = Oral bioavailability in Sprague-Dawley rat at 1.3 mg/kg, iv or 7.7 mg/kg, po; assay type: ADME, organism-based; settings: in vivo; method in brief: as §1
[6] = Oral bioavailability in Beagle dog at 0.9 mg/kg, iv or 1.1 mg/kg, po; assay type: ADME, organism-based, Canis lupus familiaris; settings: in vivo
Method in brief: (§3)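 Single-dose study, with separate intravenous and oral administrations at the listed mg/kg. Plasma concentrations were followed over time, and mean values were derived for Cmax, T1/2, clearance (mL/min/kg), Vdss (L/kg) and oral bioavailability (%).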

[7] = Oral bioavailability in cynomolgus monkey at 1.8 mg/kg, iv or 1.6 mg/kg, po; assay type: ADME, organism-based, Macaca fascicularis; settings: in vivo; method in brief: as §2
[8] = Volume of distribution in Sprague-Dawley rat at 1.3 mg/kg, iv or 7.7 mg/kg, po; assay type: ADME, organism-based; settings: in vivo, read-out: Vdss; method in brief: as §1
[9] = Volume of distribution in Beagle dog at 0.9 mg/kg, iv or 1.1 mg/kg, po; assay type: ADME, organism-based, Canis lupus familiaris; settings: in vivo, read-out: Vdss; method in brief: as §3
[10] = Volume of distribution in cynomolgus monkey at 1.8 mg/kg, iv or 1.6 mg/kg, po; assay type: ADME, organism-based, Macaca fascicularis; settings: in vivo, read-out: Vdss; method in brief: as §2
[11] = Half life in Sprague-Dawley rat at 1.3 mg/kg, iv or 7.7 mg/kg, po; assay type: ADME, organism-based; settings: in vivo; method in brief: as §1
[12] = Half life in Beagle dog at 0.9 mg/kg, iv or 1.1 mg/kg, po; assay type: ADME, organism-based, Canis lupus familiaris; settings: in vivo; method in brief: as §3
[13] = Half life in cynomolgus monkey at 1.8 mg/kg, iv or 1.6 mg/kg, po; assay type: ADME, organism-based, Macaca fascicularis; settings: in vivo; method in brief: as §2
[14] = Cmax in Sprague-Dawley rat at 1.3 mg/kg, iv or 7.7 mg/kg, po; assay type: ADME, organism-based; settings: in vivo; method in brief: as §1
[15] = Cmax in Beagle dog at 0.9 mg/kg, iv or 1.1 mg/kg, po; assay type: ADME, organism-based, Canis lupus familiaris; settings: in vivo; method in brief: as §3
[16] = Cmax in cynomolgus monkey at 1.8 mg/kg, iv or 1.6 mg/kg, po; assay type: ADME, organism-based, Macaca fascicularis; settings: in vivo; method in brief: as §2
[17] = Clearance in Beagle dog at 0.9 mg/kg, iv or 1.1 mg/kg, po; settings: in vivo
[18] = Clearance in Sprague-Dawley rat at 0.8 mg/kg, iv or 5.8 mg/kg, po; assay type: ADME, organism-based; settings: in vivo
Method in brief: (§4)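 Single-dose pharmacokinetics in the named species, given iv and orally at the stated doses. Plasma Cmax, half-life, clearance, steady-state volume of distribution and oral bioavailability were reported as mean values.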

[19] = Clearance in Beagle dog at 0.8 mg/kg, iv or 1.8 mg/kg, po; assay type: ADME, organism-based, Canis lupus familiaris; settings: in vivo; method in brief: as §2
[20] = Oral bioavailability in Sprague-Dawley rat at 0.8 mg/kg, iv or 5.8 mg/kg, po; assay type: ADME, organism-based; settings: in vivo; method in brief: as §4
[21] = Oral bioavailability in Beagle dog at 0.8 mg/kg, iv or 1.8 mg/kg, po; assay type: ADME, organism-based, Canis lupus familiaris; settings: in vivo; method in brief: as §2
[22] = Volume of distribution in Sprague-Dawley rat at 0.8 mg/kg, iv or 5.8 mg/kg, po; assay type: ADME, organism-based; settings: in vivo, read-out: Vdss; method in brief: as §4
[23] = Volume of distribution in Beagle dog at 0.8 mg/kg, iv or 1.8 mg/kg, po; assay type: ADME, organism-based, Canis lupus familiaris; settings: in vivo, read-out: Vdss; method in brief: as §2
[24] = Half life in Sprague-Dawley rat at 0.8 mg/kg, iv or 5.8 mg/kg, po; assay type: ADME, organism-based; settings: in vivo; method in brief: as §4
[25] = Half life in Beagle dog at 0.8 mg/kg, iv or 1.8 mg/kg, po; assay type: ADME, organism-based, Canis lupus familiaris; settings: in vivo; method in brief: as §2
[26] = Cmax in Beagle dog at 0.8 mg/kg, iv or 1.8 mg/kg, po; assay type: ADME, organism-based, Canis lupus familiaris; settings: in vivo; method in brief: as §2
[27] = Cmax in Sprague-Dawley rat at 1.2 mg/kg, iv or 3.7 mg/kg, po; assay type: ADME, organism-based; settings: in vivo; method in brief: as §2
[28] = Cmax in Beagle dog at 0.9 mg/kg, iv or 3.6 mg/kg, po; assay type: ADME, organism-based, Canis lupus familiaris; settings: in vivo; method in brief: as §4
[29] = Cmax in cynomolgus monkey at 1.0 mg/kg, iv or 3.6 mg/kg, po; assay type: ADME, organism-based, Macaca fascicularis; settings: in vivo; method in brief: as §4
[30] = Clearance in Sprague-Dawley rat at 1.2 mg/kg, iv or 3.7 mg/kg, po; assay type: ADME, organism-based; settings: in vivo; method in brief: as §2
[31] = Clearance in Beagle dog at 0.9 mg/kg, iv or 3.6 mg/kg, po; assay type: ADME, organism-based, Canis lupus familiaris; settings: in vivo; method in brief: as §4
[32] = Clearance in cynomolgus monkey at 1.0 mg/kg, iv or 3.6 mg/kg, po; assay type: ADME, organism-based, Macaca fascicularis; settings: in vivo; method in brief: as §4
[33] = Oral bioavailability in Sprague-Dawley rat at 1.2 mg/kg, iv or 3.7 mg/kg, po; assay type: ADME, organism-based; settings: in vivo; method in brief: as §2
[34] = Oral bioavailability in Beagle dog at 0.9 mg/kg, iv or 3.6 mg/kg, po; assay type: ADME, organism-based, Canis lupus familiaris; settings: in vivo; method in brief: as §4
[35] = Oral bioavailability in cynomolgus monkey at 1.0 mg/kg, iv or 3.6 mg/kg, po; assay type: ADME, organism-based, Macaca fascicularis; settings: in vivo; method in brief: as §4
[36] = Volume of distribution in Sprague-Dawley rat at 1.2 mg/kg, iv or 3.7 mg/kg, po; assay type: ADME, organism-based; settings: in vivo, read-out: Vdss; method in brief: as §2
[37] = Volume of distribution in Beagle dog at 0.9 mg/kg, iv or 3.6 mg/kg, po; assay type: ADME, organism-based, Canis lupus familiaris; settings: in vivo, read-out: Vdss; method in brief: as §4
[38] = Volume of distribution in cynomolgus monkey at 1.0 mg/kg, iv or 3.6 mg/kg, po; assay type: ADME, organism-based, Macaca fascicularis; settings: in vivo, read-out: Vdss; method in brief: as §4
[39] = Half life in Sprague-Dawley rat at 1.2 mg/kg, iv or 3.7 mg/kg, po; assay type: ADME, organism-based; settings: in vivo; method in brief: as §2
[40] = Half life in Beagle dog at 0.9 mg/kg, iv or 3.6 mg/kg, po; assay type: ADME, organism-based, Canis lupus familiaris; settings: in vivo; method in brief: as §4
[41] = Half life in cynomolgus monkey at 1.0 mg/kg, iv or 3.6 mg/kg, po; assay type: ADME, organism-based, Macaca fascicularis; settings: in vivo; method in brief: as §4

Chain of RNA-directed RNA polymerase (O39930 whole entry): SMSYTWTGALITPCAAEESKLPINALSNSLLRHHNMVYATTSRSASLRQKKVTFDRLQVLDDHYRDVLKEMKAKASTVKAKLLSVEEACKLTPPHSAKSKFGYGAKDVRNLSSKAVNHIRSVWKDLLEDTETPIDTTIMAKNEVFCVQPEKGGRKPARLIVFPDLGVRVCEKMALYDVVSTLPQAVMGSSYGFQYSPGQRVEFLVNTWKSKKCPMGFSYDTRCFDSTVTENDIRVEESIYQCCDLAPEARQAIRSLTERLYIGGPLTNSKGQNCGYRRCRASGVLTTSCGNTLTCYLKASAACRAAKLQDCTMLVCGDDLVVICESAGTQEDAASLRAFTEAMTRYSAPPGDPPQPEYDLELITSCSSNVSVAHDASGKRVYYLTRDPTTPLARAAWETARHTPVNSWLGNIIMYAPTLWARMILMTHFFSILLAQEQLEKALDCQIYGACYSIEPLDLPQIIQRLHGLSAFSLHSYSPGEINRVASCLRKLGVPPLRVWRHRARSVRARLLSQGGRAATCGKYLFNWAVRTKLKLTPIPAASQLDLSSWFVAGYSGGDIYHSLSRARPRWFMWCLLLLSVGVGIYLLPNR
Chain of RNA-directed RNA polymerase (Hepacivirus hominis) (O39930 1-591): as the sequence (O39930 whole entry) above

SMILES: Nc1ccc2c(c1)c(O)c(C1=NS(=O)(=O)c3ccccc3N1)c(=O)n2CCC1CC1
- IC50 [1]: 32 nM
- EC90 [2]: 593 nM

SMILES: CC(C)CCn1c(=O)c(C2=NS(=O)(=O)c3ccccc3N2)c(O)c2cc(OCC(N)=O)ccc21
- EC90 [2]: 2410 nM

SMILES: CC(C)CCn1c(=O)c(C2=NS(=O)(=O)c3ccccc3N2)c(O)c2c(F)cccc21
- EC90 [2]: 2070 nM

SMILES: O=c1c(C2=NS(=O)(=O)c3ccccc3N2)c(O)c2ccccc2n1Cc1ccoc1
- IC50 [1]: 27 nM
- EC90 [2]: 2530 nM

SMILES: CC(C)CCn1c(=O)c(C2=NS(=O)(=O)c3ccccc3N2)c(O)c2cc(N)ccc21
- EC90 [2]: 1200 nM

SMILES: O=c1c(C2=NS(=O)(=O)c3ccccc3N2)c(O)c2ccccc2n1-c1ccccc1
- EC90 [2]: 1870 nM

SMILES: O=c1c(C2=NS(=O)(=O)c3ccccc3N2)c(O)c2ccccc2n1CCC1CC1
- clearance [3]: 1.7 mL/min/kg
- clearance [4]: 1.73 mL/min/kg
- bioavailability [5]: 78%
- bioavailability [6]: 100%
- bioavailability [7]: > 40%
- Vd [8]: 0.25 L/kg
- Vd [9]: 0.15 L/kg
- Vd [10]: 0.19 L/kg
- half-life [11]: 1.87 h
- half-life [12]: 4.82 h
- half-life [13]: 1.35 h
- IC50 [1]: 13 nM
- EC90 [2]: 808 nM
- Cmax [14]: 6460 ng/mL
- Cmax [15]: 5400 ng/mL
- Cmax [16]: 7920 ng/mL
- clearance [17]: 0.47 mL/min/kg

SMILES: CC(C)CCn1c(=O)c(C2=NS(=O)(=O)c3ccccc3N2)c(O)c2ccccc21
- clearance [18]: 10.1 mL/min/kg
- clearance [19]: 0.5 mL/min/kg
- bioavailability [20]: 70%
- bioavailability [21]: 89%
- Vd [22]: 0.44 L/kg
- Vd [23]: 0.53 L/kg
- half-life [24]: 0.607 h
- half-life [25]: 14.3 h
- EC90 [2]: 1420 nM
- Cmax [26]: 2230 ng/mL

SMILES: Cc1ccc2c(c1)c(O)c(C1=NS(=O)(=O)c3ccccc3N1)c(=O)n2CCC(C)C
- Cmax [27]: 1220 ng/mL
- Cmax [28]: 1960 ng/mL
- Cmax [29]: 2140 ng/mL
- clearance [30]: 1.65 mL/min/kg
- clearance [31]: 1.09 mL/min/kg
- clearance [32]: 5.32 mL/min/kg
- bioavailability [33]: 100%
- bioavailability [34]: > 50%
- bioavailability [35]: > 53%
- Vd [36]: 0.81 L/kg
- Vd [37]: 0.72 L/kg
- Vd [38]: 0.34 L/kg
- half-life [39]: 5.29 h
- half-life [40]: 9.06 h
- half-life [41]: 0.828 h
- IC50 [1]: 47 nM
- EC90 [2]: 831 nM

SMILES: CC(C)CCn1c(=O)c(C2=NS(=O)(=O)c3ccccc3N2)c(O)c2cc(Cl)ccc21
- IC50 [1]: 43 nM
- EC90 [2]: 3830 nM

SMILES: CCOC(=O)CNc1ccc2c(c1)c(O)c(C1=NS(=O)(=O)c3ccccc3N1)c(=O)n2CCC(C)C
- EC90 [2]: 998 nM

SMILES: CC(C)CCn1c(=O)c(C2=NS(=O)(=O)c3ccccc3N2)c(O)c2cc(F)ccc21
- EC90 [2]: 4950 nM

SMILES: CCCCn1c(=O)c(C2=NS(=O)(=O)c3ccccc3N2)c(O)c2ccccc21
- IC50 [1]: 200 nM
- EC90 [2]: 3760 nM

SMILES: CC(C)(C)CCn1c(=O)c(C2=NS(=O)(=O)c3ccccc3N2)c(O)c2cc(NCCO)ccc21
- IC50 [1]: 48 nM
- EC90 [2]: 1440 nM
